Assay results reported in EPA's CvTdb concentration-time database.
“And” between values parts separate entries of the source, which are not always exact repeats. Equal values may be shown once.

Experiments:
[1] = test system: rat; assay: concentration in blood after dosing
[2] = test system: rat; assay: concentration in adipose after dosing; details: dosed: benzo(a)pyrene, 40 umol/kg, iv, male, Sprague Dawley
[3] = test system: rat; assay: concentration in lung after dosing; details: dosed: benzo(a)pyrene, 40 umol/kg, iv, male, Sprague Dawley
[4] = test system: rat; assay: concentration in feces after dosing; details: dosed: benzo(a)pyrene, 40 umol/kg, iv, male, Sprague Dawley
[5] = test system: rat; assay: concentration in skin after dosing; details: dosed: benzo(a)pyrene, 40 umol/kg, iv, male, Sprague Dawley
[6] = test system: rat; assay: concentration in liver after dosing; details: dosed: benzo(a)pyrene, 40 umol/kg, iv, male, Sprague Dawley
[7] = test system: rat; assay: concentration in blood after dosing (% dose/mL); details: dosed: benzo(a)pyrene, 117 nmol, iv, male, Sprague Dawley
[8] = test system: rat; assay: concentration in kidney after dosing; details: dosed: benzo(a)pyrene, 40 umol/kg, iv, male, Sprague Dawley
[9] = test system: human; assay: concentration in blood after dosing; details: inhalation
How it was run: (§1)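 A PubMed search, classifier screening and manual review identified published in vivo toxicokinetic studies, which together with two structured collections supplied concentration-versus-time and amount-versus-time points. Points were mostly digitised from plot screenshots with WebPlotDigitizer, otherwise copied from tables. Dose, route, subject details and medium were hand-curated from each paper, and sampling and analytical methods are those of the sources, often unreported.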

[10] = test system: rabbit; assay: concentration in blood after dosing; details: dosed: hexachlorocyclohexane, 25 mg/kg, oral, female
How it was run: as §1

COc1ccccc1N=Nc1c(O)ccc2ccccc12 [Solvent red1]
[1], dosed: Solvent red1, 20 mg/kg, oral, Sprague Dawley
Details | concentration in blood [ng/mL]
0.2399 h | 122
0.4077 h | 341
0.7668 h | 990
1.067 h | 510
1.606 h | 274
2.085 h | 139
2.561 h | 90.5
3.615 h | 46.4
4.567 h | 15.8
5.518 h | 10.3
7.58 h | 8.35
9.583 h | 4.6
13.09 h | 4.34
18.04 h | 1.27
24.03 h | 0.824
251 s | 2.62

c1ccc2c(c1)cc1ccc3cccc4ccc2c1c34 [benzo(a)pyrene]
Details | concentration in adipose [µmol/kg] | concentration in blood | concentration in feces [µmol/kg] | concentration in kidney [µmol/kg] | concentration in liver [µmol/kg] | concentration in lung [µmol/kg] | concentration in skin [µmol/kg]
[2], 2 h | 2.47 | – | – | – | – | – | –
[2], 4 h | 1.4 | – | – | – | – | – | –
[2], 8 h | 3.23 | – | – | – | – | – | –
[2], 16 h | 3.19 | – | – | – | – | – | –
[2], 24 h | 2.11 | – | – | – | – | – | –
[2], 33 h | 2.4 | – | – | – | – | – | –
[2], 48 h | 1.27 | – | – | – | – | – | –
[2], 72 h | 0.663 | – | – | – | – | – | –
[3], 2 h | – | – | – | – | – | 17 | –
[3], 4 h | – | – | – | – | – | 10.2 | –
[3], 8 h | – | – | – | – | – | 17.6 | –
[3], 16 h | – | – | – | – | – | 16.9 | –
[3], 24 h | – | – | – | – | – | 8.02 | –
[3], 33 h | – | – | – | – | – | 11.2 | –
[3], 48 h | – | – | – | – | – | 7.35 | –
[3], 72 h | – | – | – | – | – | 5.18 | –
[4], 2 h | – | – | 0.0005 | – | – | – | –
[4], 4 h | – | – | 0.002 | – | – | – | –
[4], 8 h | – | – | 0.0127 | – | – | – | –
[4], 16 h | – | – | 0.0779 | – | – | – | –
[4], 24 h | – | – | 0.351 | – | – | – | –
[4], 33 h | – | – | 0.382 | – | – | – | –
[4], 48 h | – | – | 0.354 | – | – | – | –
[4], 72 h | – | – | 0.397 | – | – | – | –
[5], 2 h | – | – | – | – | – | – | 7.56
[5], 4 h | – | – | – | – | – | – | 2.74
[5], 8 h | – | – | – | – | – | – | 1.7
[5], 16 h | – | – | – | – | – | – | 0.783
[5], 24 h | – | – | – | – | – | – | 0.102
[5], 33 h | – | – | – | – | – | – | 0.0296
[5], 48 h | – | – | – | – | – | – | 0.0205
[5], 72 h | – | – | – | – | – | – | 0.018
[6], 2 h | – | – | – | – | 2.31 | – | –
[6], 4 h | – | – | – | – | 1.91 | – | –
[6], 8 h | – | – | – | – | 1.79 | – | –
[6], 16 h | – | – | – | – | 0.574 | – | –
[6], 24 h | – | – | – | – | 0.21 | – | –
[6], 33 h | – | – | – | – | 0.165 | – | –
[6], 48 h | – | – | – | – | 0.0546 | – | –
[6], 72 h | – | – | – | – | 0.0254 | – | –
[7], 0.3233 h | – | 0.081 | – | – | – | – | –
[7], 0.4938 h | – | 0.0586 | – | – | – | – | –
[7], 0.7433 h | – | 0.0404 | – | – | – | – | –
[7], 0.9867 h | – | 0.0307 | – | – | – | – | –
[7], 1.736 h | – | 0.012 | – | – | – | – | –
[7], 2.474 h | – | 0.00662 | – | – | – | – | –
[7], 3.463 h | – | 0.00438 | – | – | – | – | –
[7], 3.977 h | – | 0.00384 | – | – | – | – | –
[7], 4.987 h | – | 0.00267 | – | – | – | – | –
[7], 55 s | – | 0.859 | – | – | – | – | –
[7], 206 s | – | 0.278 | – | – | – | – | –
[8], 2 h | – | – | – | 0.53 | – | – | –
[8], 4 h | – | – | – | 0.145 | – | – | –
[8], 8 h | – | – | – | 0.164 | – | – | –
[8], 16 h | – | – | – | 0.0435 | – | – | –
[8], 24 h | – | – | – | 0.0127 | – | – | –
[8], 33 h | – | – | – | 0.008 | – | – | –
[8], 48 h | – | – | – | 0.004 | – | – | –
[8], 72 h | – | – | – | 0.001 | – | – | –

[1], dosed: benzo(a)pyrene, 40 umol/kg, iv, male, Sprague Dawley
Details | concentration in blood [µmol/kg]
2 h | 0.422
4 h | 0.118
8 h | 0.076
16 h | 0.0274
24 h | 0.0156
33 h | 0.0066
48 h | 0.005
72 h | 0.0024

Clc1ccccc1 [chlorobenzene]
[9], dosed: chlorobenzene, 10 ppm, duration: 8 hr
Details | concentration in blood
8.065 h | 182 ng/mL
8.199 h | 192 ng/mL and 167 ng/mL and 100 ng/mL
8.252 h | 145 ng/mL
8.284 h | 200 ng/mL
8.434 h | 120 ng/mL
8.451 h | 158 ng/mL
8.532 h | 65.3 ng/mL
8.536 h | 158 ng/mL and 140 ng/mL
8.617 h | 112 ng/mL
8.633 h | 109 ng/mL
8.82 h | 107 ng/mL
8.872 h | 128 ng/mL and 140 ng/mL and 51.8 ng/mL
9.018 h | 102 ng/mL
9.124 h | 119 ng/mL
9.201 h | 49.6 ng/mL and 92.9 ng/mL
9.205 h | 119 ng/mL
9.387 h | 98.1 ng/mL
9.533 h | 78.8 ng/mL and 44.2 ng/mL
9.537 h | 108 ng/mL
9.582 h | 100 ng/mL
9.87 h | 96 ng/mL and 69.7 ng/mL and 42.1 ng/mL
10.2 h | 40.5 ng/mL and 77.5 ng/mL and 91.3 ng/mL
10.53 h | 50.2 ng/mL and 63.4 ng/mL and 71.5 ng/mL
10.86 h | 41.7 ng/mL
10.87 h | 58.7 ng/mL and 66.2 ng/mL
11.2 h | 60.9 ng/mL

CCCCCCCCCC [decane]
[1], dosed: decane, 1200 ppm, inhalation, duration: 4 hr
Details | concentration in blood [µg/g]
0.51 h | 0.855
0.5118 h | 1.32
0.5126 h | 1.61
0.5141 h | 0.232
1.018 h | 0.402
1.021 h | 0.836
1.022 h | 1.06
1.023 h | 1.4
2.003 h | 0.669
2.007 h | 0.196
2.01 h | 0.37
2.011 h | 0.451
3.997 h | 0.455
4.002 h | 0.176
4.003 h | 0.21
5.5 min | 4.98
335 s | 6.97
338 s | 8.67

BrCBr [dibromomethane]
[1], dosed: dibromomethane, dermal, duration: 4 hr, male, Fischer-344
Details | concentration in blood [ng/mL]
0.4941 h, 500 ppm | 965
0.5004 h, 5000 ppm | 8990
0.5042 h, 10000 ppm | 34200
0.5051 h, 1000 ppm | 1170
0.9982 h, 500 ppm | 1280
0.9999 h, 5000 ppm | 14700
1.004 h, 10000 ppm | 55200
1.005 h, 1000 ppm | 2090
2.005 h, 500 ppm | 1290
2.007 h, 1000 ppm | 2720
2.011 h, 10000 ppm | 90100
2.014 h, 5000 ppm | 30000
2.998 h, 1000 ppm | 3020
2.998 h, 10000 ppm | 120000
3 h, 500 ppm | 1150
3.005 h, 5000 ppm | 38200
4.005 h, 1000 ppm | 3130
4.005 h, 10000 ppm | 142000
4.007 h, 500 ppm | 1280
4.017 h, 5000 ppm | 44900

CCOC(C)(C)C [ethyl tert-butyl ether]
concentration in blood [nM], [9], dosed: ethyl tert-butyl ether, duration: 4 hr
Details | 2.045 h | 4.023 h | 4.057 h | 6.068 h | 7.977 h | 9.972 h | 11.98 h | 23.9 h | 61 s | 184 s
4.5 ppm | 371 | 117 | – | – | – | – | – | – | 1320 | –
40.6 ppm | 3350 | – | 1940 | 1750 | 941 | 1100 | 762 | 171 | – | 12000

ClC1C(Cl)C(Cl)C(Cl)C(Cl)C1Cl (stereo not given) [hexachlorocyclohexane]
[10]
Details | concentration in blood [ng/mL]
168 h | 9220
336 h | 12300
504 h | 18400
672 h | 24600
840 h | 33800
1008 h | 39900
1176 h | 46100
1344 h | 52200
1512 h | 58400
1680 h | 64500
1848 h | 70700
2016 h | 86000
